Here are results for 19 compounds from ChEMBL document CHEMBL5532690, “Antitubercular activity of 2-mercaptobenzothiazole derivatives targeting Mycobacterium tuberculosis type II NADH dehydrogenase” (RSC Med Chem, 2024).

In brackets after ≈: the same amount, converted by molar mass. Bounds are passed on as bounds.

Test [1] deals with Mycobacterium tuberculosis variant bovis. The test can be described thus: Antitubercular activity against Mycobacterium bovis BCG measured after 10 days by liquid broth microdilution assay. Format: functional. The conditions noted are these: 240 h, time 10 day. Put shortly:
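Broth microdilution in 7H9 with 0.2% glycerol, 0.05% Tween 80 and 10% ADS. Mid-log cultures (OD600 0.4–0.6) were diluted to OD600 0.005 (1.0 × 10^6 CFU ml−1) and added to two-fold serial compound dilutions. Plates were incubated at 37 °C for 10 days and read visually. MIC was the lowest concentration with no turbidity.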
For orientation: In broth dilution the organism is exposed to a series of concentrations in liquid medium.

Test [2] shares this test system. Kind of test: Antitubercular activity against Mycobacterium bovis BCG assessed as inhibition of intracellular ATP synthesis incubated for 24 hrs by BacTiter-Glo microbial cell viability assay. The test is classed as functional, organism-based. In outline:
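Mid-log cultures were adjusted to OD600 0.05 and exposed to compounds at 37 °C for 24 h. BacTiter-Glo reagent was then added for 12 min and luminescence was read. H37Ra and BCG were grown in 7H9 with glycerol, Tween 80 and ADS. mc2 6230 was grown with tyloxapol plus methionine, leucine, arginine and pantothenate. Values are the mean of triplicates.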

One may read the MIC90 as the lowest concentration that inhibits either 90% of growth or 90% of the strains tested, depending on the study. High values mean lower susceptibility, low ones higher susceptibility. Broadly, the IC50 is the point on the concentration scale where inhibition reaches its midpoint.

Turning to `O=C(CSc1nc2ccccc2c(=O)[nH]1)NC1CCCCC1`, the MIC90 in test [1] turned out to be 1 µg/mL (≈ 3.15 µM). In test [2], the IC50 came to 4.99 µg/mL (≈ 15.7 µM).

On to `O=C(CSc1nc2c(ccc3ccccc32)s1)NC1CCCCC1`, for which the MIC90 in test [1] is 64 µg/mL (≈ 180 µM). Moreover, in test [2], the half-maximal inhibitory concentration (IC50) was found to be 38 µg/mL (≈ 106 µM).

Take `O=C(CSc1nc2c(Br)cc(C(F)(F)F)cc2s1)NC1CCCCC1`: the MIC90 in test [1] worked out at 64 µg/mL (≈ 141 µM). Further, the IC50 in test [2] is 39.8 µg/mL (≈ 87.9 µM).

For the compound `O=C(CSc1nc2c(Br)cc(F)cc2s1)NC1CCCCC1`, in test [1], the MIC90 stood at 4 µg/mL (≈ 9.92 µM). Further, the IC50 in test [2] was 13.5 µg/mL (≈ 33.5 µM).

In the case of `O=C(CSc1nc2c(Br)cc(OC(F)(F)F)cc2s1)NC1CCCCC1`, the MIC90 in test [1] turned out to be 128 µg/mL (≈ 273 µM). Also, the IC50 in test [2] was 40.8 µg/mL (≈ 86.9 µM).

`Cc1cc(C)c2nc(SCC(=O)NC3CCCCC3)sc2c1` had an MIC90 in test [1] of 4 µg/mL (≈ 12 µM). Also, in test [2], the IC50 turned out to be 13.4 µg/mL (≈ 40.2 µM).

Take `O=C(CSc1nc2ccc(F)cc2s1)NC1CCCCC1`: the MIC90 in test [1] came to 8 µg/mL (≈ 24.7 µM). Moreover, the IC50 in test [2] is 19.7 µg/mL (≈ 60.6 µM).

With `CC(C)c1ccc2nc(SCC(=O)NC3CCCCC3)sc2c1`, the MIC90 in test [1] was 4 µg/mL (≈ 11.5 µM). Moreover, the IC50 in test [2] came to 9.89 µg/mL (≈ 28.4 µM).

The compound `O=C(CSc1nc2ccccc2s1)NC1CCCCC1` returned an MIC90 in test [1] of 64 µg/mL (≈ 209 µM). Besides, the IC50 in test [2] was found to be 33.2 µg/mL (≈ 108 µM).

The compound `O=C(CSc1nc2ccc(OC(F)(F)F)cc2s1)NC1CCCCC1` came in with an MIC90 in test [1] of 128 µg/mL (≈ 328 µM). The IC50 in test [2] was 30.4 µg/mL (≈ 77.9 µM).

As to `O=C(CSc1nc2ccc([N+](=O)[O-])cc2s1)NC1CCCCC1`, in test [1], the MIC90 is 32 µg/mL (≈ 91.1 µM). In test [2], the IC50 amounted to 34.4 µg/mL (≈ 98 µM).

`O=C(CSc1nc2ccc(Br)cc2s1)NC1CCCCC1`: the MIC90 in test [1] worked out at 128 µg/mL (≈ 332 µM). Further, the IC50 in test [2] came to 31.8 µg/mL (≈ 82.4 µM).

As to `O=C(CSc1nc2ccc(C(F)(F)F)cc2s1)NC1CCCCC1`, the MIC90 in test [1] is 128 µg/mL (≈ 342 µM). The IC50 in test [2] is 19.7 µg/mL (≈ 52.6 µM).

As to `Cc1ccc2nc(SCC(=O)NC3CCCCC3)sc2c1`, in test [1], the MIC90 turned out to be 16 µg/mL (≈ 49.9 µM). The IC50 in test [2] came out at 14.4 µg/mL (≈ 44.9 µM).

`O=C(CSc1nc2ccc(Cl)cc2s1)NC1CCCCC1` returned an MIC90 in test [1] of 64 µg/mL (≈ 188 µM). In addition, the IC50 in test [2] turned out to be 32.9 µg/mL (≈ 96.4 µM).

`CC(C)/N=c1\cc2n(-c3ccc(Cl)cc3)c3ccccc3nc-2cc1Nc1ccc(Cl)cc1` [CLOFAZIMINE]: in test [1], the MIC90 turned out to be 0.25 µg/mL (≈ 0.528 µM).

With `NNC(=O)c1ccncc1` [ISONIAZID], the MIC90 in test [1] was found to be 0.06 µg/mL (≈ 0.438 µM).

In test [1], `CO[C@H]1/C=C/O[C@@]2(C)Oc3c(C)c(O)c4c(O)c(c(/C=N/N5CCN(C)CC5)c(O)c4c3C2=O)NC(=O)/C(C)=C\C=C\[C@H](C)[C@H](O)[C@@H](C)[C@@H](O)[C@@H](C)[C@H](OC(C)=O)[C@@H]1C` [RIFAMPIN] returned an MIC90 of 0.03 µg/mL (≈ 0.0365 µM).

Take `C=C(C)[C@H]1Cc2c(ccc3c2O[C@@H]2COc4cc(OC)c(OC)cc4[C@@H]2C3=O)O1` [ROTENONE]: the MIC90 in test [1] was greater than 64 µg/mL.
